From ChEMBL document CHEMBL4834405, “Structure-Based Design of High-Affinity Macrocyclic FKBP51 Inhibitors” (J Med Chem, 2021) come the findings set out here.

Where only a bound is given, the exact number is not on record here.

Assay [1] deals with T1, Peptidyl-prolyl cis-trans isomerase FKBP5 (Homo sapiens) (UniProt Q13451).
T1 sequence (whole entry): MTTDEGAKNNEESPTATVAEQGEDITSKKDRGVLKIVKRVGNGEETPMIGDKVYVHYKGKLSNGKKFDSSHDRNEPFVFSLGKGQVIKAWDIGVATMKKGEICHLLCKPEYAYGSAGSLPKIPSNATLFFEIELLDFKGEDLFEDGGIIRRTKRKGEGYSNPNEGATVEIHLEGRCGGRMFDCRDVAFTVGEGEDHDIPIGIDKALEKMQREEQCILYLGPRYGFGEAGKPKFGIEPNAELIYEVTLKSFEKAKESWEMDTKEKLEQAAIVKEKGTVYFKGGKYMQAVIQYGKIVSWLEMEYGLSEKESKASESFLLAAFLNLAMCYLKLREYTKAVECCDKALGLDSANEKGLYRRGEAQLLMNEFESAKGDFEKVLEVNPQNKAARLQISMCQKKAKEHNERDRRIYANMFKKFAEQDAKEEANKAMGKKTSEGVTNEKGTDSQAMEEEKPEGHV
Put plainly: Binding affinity to FKBP51 FK1 domain (unknown origin) assessed as change in enthalpy by isothermal titration calorimetric analysis. An outline of the steps:
(§1)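 FKBP51 FK1 domain, ITC at 25 °C in 20 mM HEPES pH 8.0, 20 mM NaCl. Standard setup: 10 μM protein in cell with 0.5% DMSO, 100 μM ligand in syringe. Reverse setup for poorly soluble ligand: 10 μM ligand in cell with 5% DMSO, 100 μM protein in syringe. 18 × 2 μL injections, one-site binding fit, triplicates, weighted SD that includes fit errors.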

The target in assay [2] is T1, Peptidyl-prolyl cis-trans isomerase FKBP5 (Homo sapiens). Put plainly: Binding affinity to FKBP51 FK1 domain (unknown origin) assessed as gibbs free energy change by isothermal titration calorimetric analysis. An outline of the steps: as §1
(Isothermal titration calorimetry measures the heat released or taken up as one component is titrated into another.)

Assay [3] has as its target T2, Peptidyl-prolyl cis-trans isomerase FKBP5 (Homo sapiens, UniProt Q13451).
T2 sequence (Q13451 whole entry): T1 sequence (whole entry)
The assay can be described thus: Binding affinity to FKBP51 FK1 domain (unknown origin) assessed as dissociation constant at 25 degreeC by isothermal titration calorimetric analysis. The essentials: as §1

The nature of assay [4]: (§2) Selectivity ratio of Kd for displacement of fluorescent tracer 5-(3-(4-((1S,5S,6S)-10-(3,5-dichlorophenylsulfonyl)-2-oxo-3-(pyridin-3-ylmethyl)-3,10-diazabicyclo[4.3.1]decan-5-yl)-1H-1,2,3-triazol-1-yl)propylcarbamoyl)-2-(6-(dimethylamino)-3-(dimethyliminio)-3H-xanthen-9-yl)benzoate from recombinant full length C-terminal FLAG-tagged FKBP12.6 (unknown origin) to Kd for displacement of fluorescent tracer 5-(3-(4-((1S,5S,6S)-10-(3,5-dichlorophenylsulfonyl)-2-oxo-3-(pyridin-3-ylmethyl)-3,10-diazabicyclo[4.3.1]decan-5-yl)-1H-1,2,3-triazol-1-yl)propylcarbamoyl)-2-(6-(dimethylamino)-3-(dimethyliminio)-3H-xanthen-9-yl)benzoate from recombinant full length C-terminal FLAG-tagged FKBP51 (unknown origin).

The nature of assay [5]: as §2, with “FJBP12” for “FKBP12.6 (unknown origin)”.
In assay [6] the target is T3, Peptidyl-prolyl cis-trans isomerase FKBP4 (Homo sapiens, UniProt Q02790).
T3 sequence (Q02790 whole entry): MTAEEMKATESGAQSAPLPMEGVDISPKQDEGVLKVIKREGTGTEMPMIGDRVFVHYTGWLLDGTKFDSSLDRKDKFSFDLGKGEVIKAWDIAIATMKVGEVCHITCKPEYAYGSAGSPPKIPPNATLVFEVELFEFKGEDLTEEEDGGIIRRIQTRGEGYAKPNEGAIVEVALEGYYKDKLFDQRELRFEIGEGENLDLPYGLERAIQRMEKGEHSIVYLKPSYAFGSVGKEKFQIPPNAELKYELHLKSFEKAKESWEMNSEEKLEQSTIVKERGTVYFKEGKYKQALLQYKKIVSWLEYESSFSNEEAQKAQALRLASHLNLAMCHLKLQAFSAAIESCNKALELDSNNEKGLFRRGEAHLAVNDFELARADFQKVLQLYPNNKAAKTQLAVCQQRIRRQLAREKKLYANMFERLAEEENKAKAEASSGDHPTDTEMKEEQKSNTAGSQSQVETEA
Put plainly: Displacement of fluorescent tracer 5-(3-(4-((1S,5S,6S)-10-(3,5-dichlorophenylsulfonyl)-2-oxo-3-(pyridin-3-ylmethyl)-3,10-diazabicyclo[4.3.1]decan-5-yl)-1H-1,2,3-triazol-1-yl)propylcarbamoyl)-2-(6-(dimethylamino)-3-(dimethyliminio)-3H-xanthen-9-yl)benzoate from recombinant full length C-terminal FLAG-tagged FKBP52 (unknown origin) expressed in Escherichia coli BL21 (DE3) cells incubated for 30 mins by fluorescence polarisation competition binding assay. The essentials:
(§3)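 Competitive FP in 150 mM NaCl, 20 mM HEPES pH 8.0, 0.002% Triton X-100. Ligand 1:1 serially diluted in DMSO and premixed with fluorescent tracer, tracer working solution 11.9 nM (FKBP12.6, 51FK1, 52FK1) or 5.95 nM (FKBP12) before final 10-fold dilution into protein. 30 min at room temperature, read at ex/em 535/590 nm. Weighted SD from at least two independent runs.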
A general note: In fluorescence polarisation assays a small probe gives low polarisation when free and higher when bound to something large.

Assay [7] addresses Peptidyl-prolyl cis-trans isomerase FKBP1B (Homo sapiens, UniProt P68106). The assay can be described thus: Displacement of fluorescent tracer 5-(3-(4-((1S,5S,6S)-10-(3,5-dichlorophenylsulfonyl)-2-oxo-3-(pyridin-3-ylmethyl)-3,10-diazabicyclo[4.3.1]decan-5-yl)-1H-1,2,3-triazol-1-yl)propylcarbamoyl)-2-(6-(dimethylamino)-3-(dimethyliminio)-3H-xanthen-9-yl)benzoate from recombinant full length C-terminal FLAG-tagged FKBP12.6 (unknown origin) expressed in Escherichia coli BL21 (DE3) cells incubated for 30 mins by fluorescence polarisation competition assay. The essentials:
as §3

The target in assay [8] is Peptidyl-prolyl cis-trans isomerase FKBP1A (Homo sapiens, UniProt P62942). The assay can be described thus: Displacement of fluorescent tracer 5-(3-(4-((1S,5S,6S)-10-(3,5-dichlorophenylsulfonyl)-2-oxo-3-(pyridin-3-ylmethyl)-3,10-diazabicyclo[4.3.1]decan-5-yl)-1H-1,2,3-triazol-1-yl)propylcarbamoyl)-2-(6-(dimethylamino)-3-(dimethyliminio)-3H-xanthen-9-yl)benzoate from recombinant full length C-terminal FLAG-tagged FKBP12 (unknown origin) expressed in Escherichia coli BL21 ([…]) cells incubated for 30 mins by fluorescence polarisation competition binding assay. An outline of the steps:
as §3

A short description of assay [9]: as §2, with “FKBP52” for “FKBP12.6”.
The target of assay [10] is T2, Peptidyl-prolyl cis-trans isomerase FKBP5. Put plainly: Displacement of fluorescent tracer 5-(3-(4-((1S,5S,6S)-10-(3,5-dichlorophenylsulfonyl)-2-oxo-3-(pyridin-3-ylmethyl)-3,10-diazabicyclo[4.3.1]decan-5-yl)-1H-1,2,3-triazol-1-yl)propylcarbamoyl)-2-(6-(dimethylamino)-3-(dimethyliminio)-3H-xanthen-9-yl)benzoate from recombinant full length C-terminal FLAG-tagged FKBP51 (unknown origin) expressed in Escherichia coli BL21 (DE3) cells incubated for 30 mins by fluorescence polarisation competition binding assay.

Sequence of Peptidyl-prolyl cis-trans isomerase FKBP1B (P68106 whole entry): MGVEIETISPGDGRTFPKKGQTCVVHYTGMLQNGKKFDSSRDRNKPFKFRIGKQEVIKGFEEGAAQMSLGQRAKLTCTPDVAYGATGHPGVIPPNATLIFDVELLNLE
Sequence of Peptidyl-prolyl cis-trans isomerase FKBP1A (P62942 whole entry): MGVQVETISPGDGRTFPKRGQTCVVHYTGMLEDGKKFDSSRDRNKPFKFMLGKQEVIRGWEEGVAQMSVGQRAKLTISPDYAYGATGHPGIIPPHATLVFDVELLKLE

What is called Kd is a measure of binding affinity in units of concentration. Consider `COc1ccc(CC[C@@H](OC(=O)[C@@H]2CCCCN2C(=O)[C@H](c2cc(OC)c(OC)c(OC)c2)C2CCCCC2)c2cccc(OCC(=O)O)c2)cc1OC`, for which the deltaH in [1] is -11.2 kcal/mol. For the same compound, the deltaG in assay [2] was -10.9 kcal/mol. Further, the Kd in [3] was 9.8 nM.

As to `COc1ccc(CC[C@H]2OC(=O)[C@@H]3CCCCN3C(=O)[C@@H](C3CCCCC3)c3cc(OC)c(OC)c(c3)OCCCC(=O)COc3cccc2c3)cc1OC`, the Selectivity ratio in [4] was 1.5; in assay [5], 2.4; in [9], 146. Also, the Kd in [6] was 4100 nM; in [7], 43 nM; in assay [8], 66 nM; in assay [10], 28 nM.

For `COc1ccc(CC[C@H]2OC(=O)[C@@H]3CCCCN3C(=O)[C@@H](C3CCCCC3)c3cc(OC)c(OC)c(c3)OC/C=C/COc3cccc2c3)cc1OC`, the Selectivity ratio in [4] amounted to 2; in assay [5], 1.9; in assay [9], 49.9. Moreover, the Kd came to 5390 nM in [6], 216 nM in assay [7], 212 nM in assay [8] and 108 nM in assay [10].

Regarding `COc1ccc(CC[C@H]2OC(=O)[C@@H]3CCCCN3C(=O)[C@@H](C3CCCCC3)c3cc(OC)c(OC)c(c3)OCCCCOc3cccc2c3)cc1OC`, the figures for the Selectivity ratio in assay [4], in [5] and in [9] were 2.1, 3.8 and 154, respectively. Also, the Kd was 4460 nM in assay [6], 62 nM in [7], 113 nM in assay [8] and 29 nM in assay [10].

For `COc1ccc(CC[C@H]2OC(=O)[C@@H]3CCCCN3C(=O)[C@@H](C3CCCCC3)c3cc(OC)c(c(OC)c3)OC/C=C/COc3cccc2c3)cc1OC`, the values for the Selectivity ratio in assay [4], in [5] and in assay [9] were 6.8, 8.6 and more than 112, respectively. For the same compound, the Kd in [6] was more than 10000 nM; in [7], 606 nM; in assay [8], 768 nM; in assay [10], 89 nM.

As to `COc1ccc(CC[C@H]2OC(=O)[C@@H]3CCCCN3C(=O)[C@@H](C3CCCCC3)c3cc(OC)c(OC)c(c3)OCCC(=O)COc3cccc2c3)cc1OC`, the Selectivity ratio came to 2.7 in assay [4], 4.9 in assay [5] and 294 in [9]. In addition, the Kd came to 3530 nM in assay [6], 32 nM in assay [7], 59 nM in assay [8] and 12 nM in [10].

In the case of `COc1ccc(CC[C@H]2OC(=O)[C@@H]3CCCCN3C(=O)[C@@H](C3CCCCC3)c3cc(OC)c(c(OC)c3)OCCCCOc3cccc2c3)cc1OC`, the Selectivity ratio was 4.3 in [4], 6.6 in assay [5] and more than 112 in [9]. Further, the Kd is more than 10000 nM in assay [6], 383 nM in [7], 584 nM in [8] and 89 nM in assay [10].

Regarding `COc1ccc(CC[C@H]2OC(=O)[C@@H]3CCCCN3C(=O)[C@@H](C3CCCCC3)c3cc(OC)c(c(OC)c3)OCC/C=C\COc3cccc2c3)cc1OC`, the Selectivity ratio in assay [4] is 5.6; in [5] it was 6; in assay [9], more than 114. For the same compound, the Kd in [6] is more than 10000 nM; in [7], 495 nM; in assay [8], 526 nM; in [10], 88 nM.

In the case of `COc1ccc(CC[C@H]2OC(=O)[C@@H]3CCCCN3C(=O)[C@@H](C3CCCCC3)c3cc(OC)c(c(OC)c3)OCCCOc3cccc2c3)cc1OC`, the Selectivity ratio in assay [4] was 6.3; in [5], 10.6; in assay [9] it was more than 142. In addition, the Kd is more than 10000 nM in assay [6], 446 nM in [7], 744 nM in [8] and 70 nM in assay [10].

With `COc1ccc(CC[C@H]2OC(=O)[C@@H]3CCCCN3C(=O)[C@@H](C3CCCCC3)c3cc(OC)c(c(OC)c3)OCCOc3cccc2c3)cc1OC`, the Selectivity ratio in assay [4] is 3.3; in assay [5], 7.8; in assay [9], more than 147. Besides, the Kd was more than 10000 nM in assay [6], 227 nM in assay [7], 532 nM in assay [8] and 68 nM in assay [10].

Consider `COc1ccc(CC[C@H]2OC(=O)[C@@H]3CCCCN3C(=O)[C@@H](C3CCCCC3)c3cc(OC)c(OC)c(c3)OC[C@@H](O)[C@H](O)COc3cccc2c3)cc1OC`, for which the deltaH in assay [1] is -11.3 kcal/mol. Also, the figures for the Selectivity ratio in assay [4], in [5] and in assay [9] were 1.8, 4.4 and 103, respectively. Further, in assay [2], the deltaG is -11.1 kcal/mol. For the same compound, the Kd in [6] was 513 nM; in [3] it was 6.9 nM; in assay [7] it was 9 nM; in assay [8], 22 nM; in [10], 5 nM.
